In the library only some 3.5% were active in any assay of this set; here they are far more common.
Env fusion inh: inhibitors of HIV Env-mediated cell fusion | HeLa-JRFL Env/CEM21 cell fusion, luciferase | inhibition, % at 12.3 µM | 360,000 tested, 1.1% active | AID 651610;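 active = mean replicate inhibition score of at least 50 and every replicate individually at or above 50; inconclusive = only one of the two criteria met; inactive = mean below 50 and not all replicates reaching 50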
rRNA inh HTS: selective bacterial rRNA inhibition in E. coli. 350,000 tested, 1.6% active. E. coli WT GFP vs humanized-ribosome RFP mutants, fluorescence, 24 h; stronger effect = lower value; DMSO median 0, no signal -100. GFP signal change (wild-type ribosome), % (test concentration not listed);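 active = significant combined selectivity score with lowered wild-type GFP, culture density cut under 30%, mutant RFP and density less affected; inactive = any of these conditions unmet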
DENV2 CPE: DENV2-induced cell death inhibition. CPE inhibition, % at 9.99 µM. DENV2-infected cells, cytopathic effect rescue, plate reader. AID 651640. 350,000 tested, 1.7% active; in the data active = CPE inhibition above about 20%, passing the limit was not always enough; inconclusive = no clear call, values can overlap the other calls; tested in BHK-21 cells
PglD inh: blocks C. jejuni PglD acetyltransferase activity; purified PglD enzyme, DTNB colorimetric CoA detection; inhibition, % at 12.5 µM; 360,000 tested, 0.098% active; AID 602405; in the data active = inhibition above about 16%, passing the limit was not always enough; inconclusive = no clear call, values can overlap the other calls
PGC1a acetyl inh: PGC1a acetylation modulation, inhibitor mode. U2OS PGC1a acetylation, AlphaScreen anti-acetyl-lysine; with virally co-expressed GCN5 acetyltransferase. inhibition, % at 15.6 µM. 350,000 tested, 0.17% active;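 active = every replicate shows inhibition of at least 40%; inconclusive = mean inhibition at least 40% but some replicate below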
FN deposition inh: fibronectin deposition inhibition; AH1F fibroblasts, Alexa488-fibronectin deposition fluorescence, overnight; inhibition, % at 12.6 µM; 350,000 tested, 0.086% active; AID 743247;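 active = mean inhibition across replicates of 30% or more, regardless of how many single replicates reach that level; inconclusive = mean under 30% yet at least half of replicates reach 30%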
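Material – AH1F fibroblast monolayer, labelled fibronectin deposition · Reagent – labelled fibronectin 24 nM · Timing – 1 h adhesion, overnight exposure · Measured by – fluorescence at 485 nm excitation, 525 nm emission · Read-out – inhibition of fibronectin deposition signal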
Each line names hits and unclear results; the compound was inactive in the other large screens; ! = not confirmed by another sample; [ ] = another dose, or the depositor's remark.

N#C[C@@H]1[C@@H](c2ccccc2)[C@H](CO)N1S(=O)(=O)c1ccc(-c2ccccc2)cc1	none
C[C@@H]1CN([C@H](C)CO)C(=O)c2c(c3ccccc3n2C)-c2ccccc2CO[C@H]1CN(C)S(=O)(=O)c1cccs1	none
COCCNC(=O)[C@@H]1[C@@H](CO)[C@@H]2Cn3c(ccc(-c4ccccc4)c3=O)[C@H]1N2C	none (no result: Env fusion inh, FN deposition inh)
Cc1nc2ccccc2cc1C(=O)NCc1ccco1	none (no result: Env fusion inh, rRNA inh HTS, DENV2 CPE, FN deposition inh)
COc1cccc(-c2ccc3c(c2)O[C@H](CN(C)Cc2cncnc2)[C@H](C)CN([C@@H](C)CO)S3(=O)=O)c1	DENV2 CPE 28
Cc1csc(CNc2ncnc3ccc(-c4ccc5c(c4)OCO5)cc23)c1	Env fusion inh 61
Cc1ccc(S(=O)(=O)N(C)C[C@H]2Oc3ccc(NC(=O)Nc4ccc(C(F)(F)F)cc4)cc3CC(=O)N([C@H](C)CO)C[C@H]2C)cc1	none
C[C@H](CO)N1C[C@H](C)[C@@H](CN(C)C(=O)NC2CCCCC2)Oc2c(cccc2N(C)C)C1=O	Env fusion inh 85!
COc1ccc(NS(=O)(=O)c2nnc(NC(=O)c3ccccc3F)s2)cc1	rRNA inh HTS -10
COc1ccc2c3c([nH]c2c1)[C@H](CO)N(S(=O)(=O)c1ccc(C)cc1)CC31CN(C(=O)Cc2cccnc2)C1	DENV2 CPE 27 (no result: Env fusion inh, PglD inh, FN deposition inh)
CCOC(=O)c1ccc(NC(=O)c2nc[nH]c2C(=O)NCCNC(=O)c2[nH]cnc2C(=O)Nc2ccc(C(=O)OCC)cc2)cc1	Env fusion inh 82
CCCCC(=O)N1CCN(c2nc3ccc(Br)cc3s2)CC1	rRNA inh HTS -19.6
O=C(NCCCc1nc2ccccc2[nH]1)c1ccco1	Env fusion inh 84 (no result: PGC1a acetyl inh)
C[C@@H]1CCCCO[C@@H](CN(C)Cc2ccncc2)[C@H](C)CN([C@H](C)CO)C(=O)c2cc(NC(=O)CCCN(C)C)ccc2O1	none (no result: DENV2 CPE, PglD inh, FN deposition inh)
CO[C@H]1CN(C)C(=O)c2cc(NS(=O)(=O)c3cccc(F)c3)ccc2OC[C@H](C)N(C(=O)Cc2cccnc2)C[C@H]1C	none
Cc1nc2c(OCCC3CCCCC3)cccn2c1N(C)C(=O)CCC1CCCC1	DENV2 CPE 41
COCC(=O)Nc1ccc2c(c1)OC[C@@H](C)N(CC1CCCCC1)C[C@H](C)[C@@H](OC)CN(C)C2=O	none (no result: Env fusion inh)
Cc1ccc(Sc2nc(C)c([N+](=O)[O-])c(C)c2C#N)cc1	DENV2 CPE 29
C[C@@H]1CN([C@H](C)CO)C(=O)c2cc(C#Cc3cccc(F)c3)cnc2O[C@@H]1CN(C)CC1CC1	none (no result: DENV2 CPE, PglD inh, FN deposition inh)
C=C(C)c1cccc(C(C)(C)NC(=O)Nc2ccc(Cl)cn2)c1	Env fusion inh 65 (no result: rRNA inh HTS, DENV2 CPE, PglD inh, PGC1a acetyl inh, FN deposition inh)
COc1ccc(CN(C)C[C@H]2Oc3ccc(NC(=O)C4CC4)cc3C(=O)N([C@H](C)CO)C[C@H]2C)cc1	none
CC(=O)N(C)C[C@H]1Oc2ncc(C#Cc3ccccc3)cc2C(=O)N([C@H](C)CO)C[C@@H]1C	none (no result: FN deposition inh)
CN1C(=O)c2cc(NS(=O)(=O)c3ccccc3F)ccc2OC[C@H]2O[C@H](CC(=O)NC3Cc4ccccc4C3)CC[C@H]21	none (no result: PGC1a acetyl inh)
CC1CN(C(=O)COC(=O)c2cccc(S(=O)(=O)N3CCc4ccccc43)c2)CC(C)O1 (centres undefined)	none (no result: PGC1a acetyl inh)
Cc1noc(C)c1NC(=O)Nc1ccc2c(c1)C(=O)N([C@@H](C)CO)C[C@@H](C)[C@@H](CN(C)C)OCCCC[C@@H](C)O2	DENV2 CPE 84 (no result: FN deposition inh)
O=C(Cc1cccc([N+](=O)[O-])c1)Nc1ccc(C(=O)N2CCCCC2)cc1	DENV2 CPE 81 (no result: PGC1a acetyl inh)
C[C@@H]1CCCCO[C@H](CN(C)C(=O)Nc2ccccc2)[C@@H](C)CN([C@H](C)CO)C(=O)c2cc(NS(=O)(=O)c3cn(C)cn3)ccc2O1	DENV2 CPE 45!
CCCC(=O)Nc1ccc2c(c1)OC[C@@H](C)N(C(=O)C1CCCC1)C[C@H](C)[C@@H](OC)CN(C)C2=O	none
O=C(NC[C@H]1[C@H](c2ccccc2)[C@@H](CO)N1CC1CC1)c1cccnc1	none (no result: Env fusion inh)
OC[C@H]1[C@@H](c2ccccc2)C2(CN(CCC(F)(F)F)C2)N1Cc1ccncc1	none (no result: Env fusion inh, PglD inh, FN deposition inh)
Cc1cc(C)nc(SCC(=O)Nc2ccc3c(c2)OCO3)n1	DENV2 CPE inconclusive
N#Cc1ccc(-c2ccc([C@@H]3[C@@H](CO)N4C(=O)CN(C(=O)C5CC5)C[C@@H]34)cc2)cc1	none (no result: Env fusion inh, PglD inh, FN deposition inh)
CC(C)Cc1cc(CNC(=O)C2CCC(=O)N(CCc3cccc(F)c3)C2)on1 (centres undefined)	none (no result: PglD inh)
C[C@H](CO)N1C[C@H](C)[C@H](CN(C)S(=O)(=O)c2cccs2)Oc2ccc(NC(=O)Nc3ccc(C(F)(F)F)cc3)cc2CC1=O	Env fusion inh 61[16.7 µM] (no result: FN deposition inh)
CCCNC(=O)N1[C@@H]2CN(C(=O)C3CCC3)c3ccccc3[C@@H]2[C@@H]1CO	none (no result: Env fusion inh, FN deposition inh)
O=C(C[C@@H]1C[C@@H]2c3cc(NC(=O)Nc4ccc(F)cc4)ccc3O[C@@H]2[C@H](CO)O1)NC1CCCCC1	none
CCN(CC)S(=O)(=O)c1ccc(N2CCCC2)c(NC(=O)c2ccc(OC)cc2OC)c1	none (no result: PglD inh)
CCOc1ccc(C(=O)N/N=C(\c2ccccc2)c2ccccn2)cc1	PGC1a acetyl inh 80 (no result: Env fusion inh, rRNA inh HTS, DENV2 CPE, FN deposition inh)
CN(C)/N=C/C=C1\CCC/C(=C\c2ccc(F)c(F)c2)C1=O	rRNA inh HTS -27 (no result: PglD inh)
C[C@@H]1CN([C@@H](C)CO)C(=O)Cc2cc(NC(=O)CCC(F)(F)F)ccc2O[C@@H]1CN(C)CC1CC1	DENV2 CPE 42
C[C@@H]1CN([C@@H](C)CO)C(=O)c2cc(NC(=O)Nc3ccc4c(c3)OCO4)ccc2O[C@@H](C)CCCCO[C@H]1CN(C)C(=O)C1CCCCC1	Env fusion inh inconclusive, DENV2 CPE 77 (no result: FN deposition inh)
CNC(=O)C[C@@H]1CC[C@@H]2[C@H](COc3ccc(NC(=O)Nc4ccc(Cl)cc4)cc3C(=O)N2C)O1	none
O=S(=O)(c1ccccc1)N1CCCCN2[C@H](CO)[C@H](c3ccc(-c4cncnc4)cc3)[C@@H]2C1	DENV2 CPE 33 (no result: Env fusion inh, FN deposition inh)
FC(F)(F)c1cc(CCN2CCNC[C@H]2Cc2cccc3ccccc23)cc(C(F)(F)F)c1	DENV2 CPE 84 (no result: PGC1a acetyl inh)
Cc1noc(C)c1NC(=O)N(C)C[C@@H]1OCCCC[C@@H](C)Oc2ccc(NC(=O)NC3CCCCC3)cc2C(=O)N([C@@H](C)CO)C[C@H]1C	DENV2 CPE 76

High-throughput results (PubChem BioAssay)
